{"data": "Assay results collected from several papers", "note": "Protocols differ between the studies behind these lines."}
{"Structure (SMILES)": "CCCCc1c([N+](=O)[O-])oc2ccc3ccccc3c12", "target or system": "Mycolicibacterium smegmatis", "assay": "microbial growth, resazurin", "test system": "MC^2155", "quantity": "MIC90", "value": "16 µg/mL"}
{"Structure (SMILES)": "O=C(Nc1ncc(Cc2ccccc2)s1)N1CCCC1", "target or system": "Histoplasma capsulatum", "assay": "microbial growth", "quantity": "MIC", "value": "> 20 µM"}
{"Structure (SMILES)": "CCC1(c2ccc(N)cc2)CCC(=O)NC1=O (centres unmarked)", "target or system": "Hep3B", "assay": "cell growth or viability, CCK-8", "setting": "48 h", "quantity": "IC50", "value": "> 50000 nM"}
{"Structure (SMILES)": "O=C(Nc1ncc(Cc2ccc3ccccc3c2)s1)C12CC3CC(CC(C3)C1)C2", "target or system": "Histoplasma capsulatum", "assay": "microbial growth", "quantity": "MIC", "value": "> 20 µM"}
{"Structure (SMILES)": "O=C(O)c1cn(C2CC2)c2cc(N3CCNCC3)c(F)cc2c1=O", "target or system": "Mycolicibacterium smegmatis", "assay": "microbial growth", "test system": "MC2155", "setting": "5 µg/mL, 20 h", "quantity": "inhibition zone", "value": "29 mm"}
{"Structure (SMILES)": "O=C(N/N=C1\\C(=O)N(Cc2ccccc2)c2ccc(Cl)cc21)c1cc2ccccc2[nH]1", "target or system": "ZR75", "assay": "cell growth or viability", "setting": "30 µM", "quantity": "inhibition", "value": "83.8%"}
{"Structure (SMILES)": "O=[N+]([O-])c1cc2c(ccc3c4cc([N+](=O)[O-])oc4ccc23)o1", "target or system": "Mycolicibacterium smegmatis", "assay": "microbial growth, resazurin", "test system": "MC^2155", "quantity": "MIC90", "value": "> 32 µg/mL"}
{"Structure (SMILES)": "COc1ccc2c(c1)/C(=N/NC(=O)c1cc3ccccc3[nH]1)C(=O)N2Cc1ccccc1", "target or system": "ZR75", "assay": "cell growth or viability", "setting": "30 µM", "quantity": "inhibition", "value": "93.8%"}
{"Structure (SMILES)": "COc1cc2oc([N+](=O)[O-])cc2c2ccccc12", "target or system": "Mycolicibacterium smegmatis", "assay": "microbial growth, resazurin", "test system": "MC^2155", "quantity": "MIC90", "value": "16 µg/mL"}
{"Structure (SMILES)": "CC1=CC(=O)c2c(O)cccc2C1=O", "target or system": "COR-L23", "assay": "cell growth or viability, SRB", "quantity": "IC50", "value": "2500 nM"}
{"Structure (SMILES)": "O=C(CC1CCCCC1)Nc1ncc(CC2CCCCC2)s1", "target or system": "Histoplasma capsulatum", "assay": "microbial growth", "quantity": "MIC", "value": "> 20 µM"}
{"Structure (SMILES)": "Nc1c([N+](=O)[O-])oc2ccc3ccccc3c12", "target or system": "Mycolicibacterium smegmatis", "assay": "microbial growth, resazurin", "test system": "MC^2155", "quantity": "MIC90", "value": "> 32 µg/mL"}
{"Structure (SMILES)": "O=C(CC1CCCCC1)Nc1ncc(-c2ccccc2)s1", "target or system": "Histoplasma capsulatum", "assay": "microbial growth", "quantity": "MIC", "value": "> 20 µM"}
{"Structure (SMILES)": "O=C(N/N=C1\\C(=O)N(Cc2ccccc2)c2ccccc21)c1cc2ccccc2[nH]1", "target or system": "ZR75", "assay": "cell growth or viability", "setting": "30 µM", "quantity": "inhibition", "value": "86.6%"}
{"Structure (SMILES)": "CO[C@H]1/C=C/O[C@@]2(C)Oc3c(C)c(O)c4c(O)c(c(/C=N/N5CCN(C)CC5)c(O)c4c3C2=O)NC(=O)/C(C)=C\\C=C\\[C@H](C)[C@H](O)[C@@H](C)[C@@H](O)[C@@H](C)[C@H](OC(C)=O)[C@@H]1C", "target or system": "Mycolicibacterium smegmatis", "assay": "microbial growth, resazurin", "test system": "MC^2155", "quantity": "MIC90", "value": "32 µg/mL"}
{"Structure (SMILES)": "N#Cc1ccc(CN2C(=O)/C(=N\\NC(=O)c3cc4ccccc4[nH]3)c3ccccc32)cc1", "target or system": "ZR75", "assay": "cell growth or viability", "quantity": "IC50", "value": "1510 nM"}
{"Structure (SMILES)": "O=C(CCC1CCCCC1)Nc1ncc(Cc2cccc(F)c2)s1", "target or system": "Histoplasma capsulatum", "assay": "microbial growth", "quantity": "MIC", "value": "2.5 µM"}
{"Structure (SMILES)": "COc1ccc2c(ccc3oc([N+](=O)[O-])cc32)c1", "target or system": "Mycolicibacterium smegmatis", "assay": "microbial growth, resazurin", "test system": "MC^2155", "quantity": "MIC90", "value": "2 µg/mL"}
{"Structure (SMILES)": "O=C(N/N=C1\\C(=O)N(Cc2ccccc2)c2ccc(Br)cc21)c1cc2ccccc2[nH]1", "target or system": "ZR75", "assay": "cell growth or viability", "setting": "30 µM", "quantity": "inhibition", "value": "79.9%"}
{"Structure (SMILES)": "O=C(Nc1ncc(CC2CCCCC2)s1)C12CC3CC(CC(C3)C1)C2", "target or system": "Histoplasma capsulatum", "assay": "microbial growth", "quantity": "MIC", "value": "> 20 µM"}
